# Reference: ChEMBL document CHEMBL1135587, “Discovery and structure-activity relationship of N-(ureidoalkyl)-benzyl-piperidines as potent small molecule CC chemokine receptor-3 (CCR3) antagonists” (J Med Chem, 2002)
# Biological target: T1, C-C chemokine receptor type 1 (Homo sapiens, UniProt P32246)
# T1 sequence (P32246 whole entry): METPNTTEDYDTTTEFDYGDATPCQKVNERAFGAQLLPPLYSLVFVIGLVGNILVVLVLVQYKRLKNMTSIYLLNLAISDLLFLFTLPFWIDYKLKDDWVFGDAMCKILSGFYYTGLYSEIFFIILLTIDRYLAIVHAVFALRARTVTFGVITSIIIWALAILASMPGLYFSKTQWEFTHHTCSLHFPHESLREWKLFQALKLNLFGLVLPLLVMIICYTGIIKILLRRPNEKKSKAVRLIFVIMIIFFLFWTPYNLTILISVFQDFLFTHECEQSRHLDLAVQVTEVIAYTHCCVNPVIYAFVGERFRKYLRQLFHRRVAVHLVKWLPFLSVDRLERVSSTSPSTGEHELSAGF
# Test: Inhibitory activity against human Chemokine receptor type 1 expressed in chinese hamster ovary cells
# Format: cell-based, CHO
row,Structure (SMILES),IC50
1,c1ccc(CCCCN2CCC(Cc3ccccc3)CC2)cc1,> 50 µM
2,N#Cc1cccc(NC(=O)Nc2ccccc2CN2CCC(Cc3ccccc3)CC2)c1,> 10 µM
3,N#CC(CCCN1CCC(O)(c2ccc(Cl)cc2)CC1)(c1ccccc1)c1ccccc1 [BERLEX COMPOUND],0.63 µM
4,COC(=O)N1CCC(NC(=O)NCC(CCCN2CCC(O)(c3ccc(Cl)cc3)CC2)(c2ccccc2)c2ccccc2)CC1,0.5 µM
5,COc1ccc(NC(=O)Nc2ccccc2CN2CCC(Cc3ccccc3)CC2)cc1,> 10 µM
6,O=C(Nc1ccc2c[nH]nc2c1)Nc1ccccc1CN1CCC(Cc2ccccc2)CC1,> 10 µM
7,O=C(NCC(CCCN1CCC(O)(c2ccc(Cl)cc2)CC1)(c1ccccc1)c1ccccc1)NC1CCN(Cc2ccccc2)CC1,0.31 µM
8,O=C(NCCN1CCCCC1)Nc1ccccc1CN1CCC(Cc2ccccc2)CC1,> 50 µM
9,O=C(NCCCO)Nc1ccccc1CN1CCC(Cc2ccccc2)CC1,> 10 µM
10,CC(C)(C)NC(=O)NCC(CCCN1CCC(O)(c2ccc(Cl)cc2)CC1)(c1ccccc1)c1ccccc1,0.071 µM
11,O=C(Nc1cc(F)ccc1F)Nc1ccccc1CN1CCC(Cc2ccccc2)CC1,> 50 µM
12,N#CC(CCCN1CCN(Cc2ccccc2)CC1)(c1ccccc1)c1ccccc1,> 50 µM
13,COc1ccc(NC(=O)NCC(CCCN2CCC(O)(c3ccc(Cl)cc3)CC2)(c2ccccc2)c2ccccc2)cc1,0.78 µM
14,O=C(NCC(CCCN1CCC(O)(c2ccc(Cl)cc2)CC1)(c1ccccc1)c1ccccc1)Nc1ccncc1,0.167 µM
15,O=C(NCCCCO)NCC(CCCN1CCC(O)(c2ccc(Cl)cc2)CC1)(c1ccccc1)c1ccccc1,0.24 µM
16,c1ccc(CC2CCN(Cc3ccccc3)CC2)cc1,> 50 µM
17,O=C(NCC(CCCN1CCC(O)(c2ccc(Cl)cc2)CC1)(c1ccccc1)c1ccccc1)Nc1cc(F)ccc1F,1.34 µM
18,O=C(NCCN1CCCCC1)NCC(CCCN1CCC(O)(c2ccc(Cl)cc2)CC1)(c1ccccc1)c1ccccc1,0.36 µM

# Now from value to compound:
row,IC50,Structure (SMILES)
1,> 10 µM,O=C(Nc1cc(F)ccc1F)Nc1ccccc1C(O)CN1CCC(Cc2ccccc2)CC1 (stereo not drawn)
2,> 10 µM,N#Cc1cccc(NC(=O)Nc2ccccc2C(O)CN2CCC(Cc3ccccc3)CC2)c1 (stereo not drawn)

# Biological target: T2, C-C chemokine receptor type 3 (Homo sapiens, UniProt P51677)
# T2 sequence (P51677 whole entry): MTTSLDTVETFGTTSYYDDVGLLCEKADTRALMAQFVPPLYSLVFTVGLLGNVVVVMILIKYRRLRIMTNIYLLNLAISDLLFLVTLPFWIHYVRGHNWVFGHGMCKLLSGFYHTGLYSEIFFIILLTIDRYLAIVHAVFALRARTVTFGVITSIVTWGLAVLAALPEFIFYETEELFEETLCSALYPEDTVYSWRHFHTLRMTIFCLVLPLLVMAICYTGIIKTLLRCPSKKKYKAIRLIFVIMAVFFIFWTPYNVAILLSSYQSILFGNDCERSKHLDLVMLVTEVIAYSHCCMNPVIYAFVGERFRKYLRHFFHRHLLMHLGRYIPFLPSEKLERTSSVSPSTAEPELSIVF
# Test: Inhibitory activity against recombinant human Chemokine receptor type 3 (CCR3) expressed in chinese hamster ovary cells
# Format: cell-based, CHO
# In short: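 CHO cells transfected with human CCR3, 5×10^5 per well, incubated 30 min at room temperature with 150 pM (final) 125I-labeled human eotaxin and compound. Binding buffer: RPMI 1640 with 0.5% BSA, 20 mM HEPES, 5 mM MgCl2. Filtration on protamine-treated filter plates, washed with binding buffer plus 0.5 M NaCl, filter counted. Nonspecific binding defined with 100 nM eotaxin. Percent inhibition taken against compound-free total binding. IC50 values are the mean of usually three determinations.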
row,Structure (SMILES),IC50
1,CC1C2=C(CC=CC2)C(=O)N1CC1CCN(CCc2ccccc2)CC1 (stereo not drawn),12 µM
2,OC1(c2ccc(Cl)cc2)CCN(CCCCc2ccccc2)CC1,14.5 µM
3,c1ccc(CCCCN2CCC(Cc3ccccc3)CC2)cc1,3.8 µM
4,N#Cc1cccc(NC(=O)Nc2ccccc2CN2CCC(Cc3ccccc3)CC2)c1,0.75 µM
5,O=C1CC2(CCc3ccccc32)C(=O)N1CC1CCN(CCc2ccccc2)CC1 (stereo not drawn),2 µM
6,N#CC(CCCN1CCC(O)(c2ccc(Cl)cc2)CC1)(c1ccccc1)c1ccccc1 [BERLEX COMPOUND],9 µM
7,COC(=O)N1CCC(NC(=O)NCC(CCCN2CCC(O)(c3ccc(Cl)cc3)CC2)(c2ccccc2)c2ccccc2)CC1,5.3 µM
8,O=C(Nc1cc(F)ccc1F)Nc1ccccc1CN1CCC(C(=O)c2ccccc2)CC1,4.65 µM
9,COc1ccc(NC(=O)Nc2ccccc2CN2CCC(Cc3ccccc3)CC2)cc1,0.75 µM
10,O=C(Nc1ccc2c[nH]nc2c1)Nc1ccccc1CN1CCC(Cc2ccccc2)CC1,0.45 µM
11,c1ccc(CCCCN2CCN(Cc3ccccc3)CC2)cc1,8.4 µM
12,O=C(NCC(CCCN1CCC(O)(c2ccc(Cl)cc2)CC1)(c1ccccc1)c1ccccc1)NC1CCN(Cc2ccccc2)CC1,1.62 µM
13,O=C(NCCN1CCCCC1)Nc1ccccc1CN1CCC(Cc2ccccc2)CC1,7.6 µM
14,O=C(NCCCO)Nc1ccccc1CN1CCC(Cc2ccccc2)CC1,2.6 µM
15,O=C(Nc1cccc(CN2CCC(Cc3ccccc3)CC2)c1)Nc1ccc2[nH]ncc2c1,0.62 µM
16,CC(C)(C)NC(=O)NCC(CCCN1CCC(O)(c2ccc(Cl)cc2)CC1)(c1ccccc1)c1ccccc1,3 µM
17,O=C(NCc1ccc2c(c1)OCO2)Nc1ccccc1CN1CCC(C(=O)c2ccccc2)CC1,7.35 µM
18,COC(=O)c1ccc(CN2CCC(Cc3ccccc3)CC2)c(NC(=O)Nc2cccc(OC)c2)c1,0.777 µM
19,O=C(Nc1cc(F)ccc1F)Nc1ccccc1CN1CCC(Cc2ccccc2)CC1,1.75 µM
20,N#CC(CCCN1CCN(Cc2ccccc2)CC1)(c1ccccc1)c1ccccc1,14.1 µM

row,Structure (SMILES),IC50
1,COc1ccc(NC(=O)NCC(CCCN2CCC(O)(c3ccc(Cl)cc3)CC2)(c2ccccc2)c2ccccc2)cc1,7.6 µM
2,O=C(NCC(CCCN1CCC(O)(c2ccc(Cl)cc2)CC1)(c1ccccc1)c1ccccc1)Nc1ccncc1,3.5 µM
3,O=C(NCCCCO)NCC(CCCN1CCC(O)(c2ccc(Cl)cc2)CC1)(c1ccccc1)c1ccccc1,5.95 µM
4,N#Cc1cccc(NC(=O)NCc2ccccc2CN2CCC(Cc3ccccc3)CC2)c1,2.8 µM
5,c1ccc(CC2CCN(Cc3ccccc3)CC2)cc1,8.3 µM
6,O=C(NCC(CCCN1CCC(O)(c2ccc(Cl)cc2)CC1)(c1ccccc1)c1ccccc1)Nc1cc(F)ccc1F,5.7 µM
7,O=C(NCCN1CCCCC1)NCC(CCCN1CCC(O)(c2ccc(Cl)cc2)CC1)(c1ccccc1)c1ccccc1,2.2 µM
8,O=C(NCC(c1ccccc1)c1ccccc1)Nc1ccccc1CN1CCC(C(=O)c2ccccc2)CC1,3.9 µM
9,O=C(NCCc1ccc(F)cc1)Nc1ccccc1CN1CCC(Cc2ccccc2)CC1,3.8 µM
10,O=C(NCCc1ccc(F)cc1)Nc1ccccc1CN1CCN(Cc2ccccc2)CC1,9.2 µM
11,O=C(NCCCO)NC(Cc1ccccc1)c1ccccc1 (stereo not drawn),50 µM
12,O=C(Nc1cc(F)ccc1F)Nc1ccccc1CN1CCC(c2ccccc2)CC1,11 µM
13,O=C(NCC(c1ccccc1)c1ccccc1)Nc1ccccc1CN1CCC(Cc2ccccc2)CC1,2.65 µM
14,COc1ccc(NC(=O)NCc2ccccc2CN2CCC(Cc3ccccc3)CC2)cc1,1.3 µM
15,O=C(Nc1cccc(CN2CCC(Cc3ccccc3)CC2)c1)NC1CCN(Cc2ccccc2)CC1,3.7 µM
16,COc1cccc(NC(=O)NCc2ccccc2CN2CCC(Cc3ccccc3)CC2)c1,2.4 µM
17,N#Cc1cccc(NC(=O)Nc2c(CN3CCC(Cc4ccc(F)cc4)CC3)ccc3ccccc23)c1,0.529 µM
18,Fc1ccc(CCCN2CCC3C(C2)c2cccc4c2N3CC4)cc1 (stereo not drawn),1 µM
19,N#Cc1cccc(NC(=O)Nc2cccc(CN3CCC(Cc4ccccc4)CC3)c2)c1,0.45 µM
20,O=C(NCc1ccc2c(c1)OCO2)Nc1ccccc1CN1CCC(Cc2ccccc2)CC1,1.75 µM

# Compounds with a lower IC50, results first:
row,IC50,Structure (SMILES)
1,0.41 µM,O=C(Nc1cc(F)ccc1F)Nc1ccccc1C(O)CN1CCC(Cc2ccccc2)CC1 (stereo not drawn)
2,0.361 µM,O=C(Nc1ccccc1)Nc1ccccc1CN1CCC(Cc2ccc(F)cc2)CC1
3,0.36 µM,COc1cccc(NC(=O)Nc2cc(CO)ccc2CN2CCC(Cc3ccccc3)CC2)c1
4,0.31 µM,N#Cc1cccc(NC(=O)Nc2ccccc2CN2CCC(Cc3ccc(F)cc3)CC2)c1
5,0.277 µM,N#Cc1cccc(NC(=O)Nc2ccc(O)cc2CN2CCC(Cc3ccccc3)CC2)c1
6,0.26 µM,O=C(Nc1ccc2[nH]ncc2c1)Nc1cc2c(cc1CN1CCC(Cc3ccccc3)CC1)OCO2
7,0.249 µM,O=C(Nc1ccccc1)Nc1ccccc1C(O)CN1CCC(Cc2ccccc2)CC1 (stereo not drawn)
8,0.237 µM,N#Cc1cccc(NC(=O)Nc2cc3c(cc2CN2CCC(Cc4ccccc4)CC2)OCO3)c1
9,0.228 µM,CC(=O)c1cccc(NC(=O)Nc2cc3c(cc2CN2CCC(Cc4ccccc4)CC2)OCO3)c1
10,0.153 µM,O=C(Cc1ccc(F)cc1)Nc1ccccc1CCN1CCC(Cc2ccc(F)cc2)CC1
11,0.141 µM,COc1cccc(NC(=O)Nc2cc3c(cc2CN2CCC(Cc4ccc(F)cc4)CC2)OCO3)c1
12,0.125 µM,CC(=O)c1cccc(NC(=O)Nc2ccccc2CN2CCC(Cc3ccc(F)cc3)CC2)c1
13,0.114 µM,N#Cc1cccc(NC(=O)Nc2cc(CO)ccc2CN2CCC(Cc3ccccc3)CC2)c1
14,0.085 µM,N#Cc1cccc(NC(=O)Nc2cc3c(cc2CN2CCC(Cc4ccc(F)cc4)CC2)OCO3)c1
15,0.067 µM,COC(=O)c1ccc(NC(=O)Nc2cccc(C#N)c2)c(CN2CCC(Cc3ccc(F)cc3)CC2)c1
16,0.064 µM,COC(=O)c1ccc(NC(=O)Nc2cccc(OC)c2)c(CN2CCC(Cc3ccc(F)cc3)CC2)c1
17,0.055 µM,N#Cc1cccc(NC(=O)Nc2ccc(CO)cc2CN2CCC(Cc3ccc(F)cc3)CC2)c1
18,0.053 µM,O=C(Nc1ccccc1)Nc1cccc(CO)c1CN1CCC(Cc2ccc(F)cc2)CC1
19,0.049 µM,N#Cc1cccc(NC(=O)Nc2ccccc2C(O)CN2CCC(Cc3ccccc3)CC2)c1 (stereo not drawn)

row,IC50,Structure (SMILES)
1,0.047 µM,COc1cccc(NC(=O)Nc2ccc(CO)cc2CN2CCC(Cc3ccc(F)cc3)CC2)c1
2,0.042 µM,COC(=O)c1ccc(NC(=O)Nc2cccc(C(C)=O)c2)c(CN2CCC(Cc3ccc(F)cc3)CC2)c1
3,0.04 µM,CC(=O)c1cccc(NC(=O)Nc2cc3c(cc2CN2CCC(Cc4ccc(F)cc4)CC2)OCO3)c1
4,0.035 µM,O=C(Nc1ccc(F)cc1)Nc1ccccc1CCN1CCC(Cc2ccc(F)cc2)CC1
5,0.024 µM,O=C(Nc1ccccc1)Nc1ccccc1C(O)CN1CCC(Cc2ccc(F)cc2)CC1 (stereo not drawn)
6,0.021 µM,COc1cccc(NC(=O)Nc2ccccc2C(O)CN2CCC(Cc3ccc(F)cc3)CC2)c1 (stereo not drawn)
7,0.021 µM,C[N+]1(Cc2cc(O)ccc2NC(=O)Nc2cccc(C#N)c2)CCC(Cc2ccccc2)CC1 (stereo not drawn)
8,0.017 µM,O=C(Nc1ccccc1)Nc1cccc(C(=O)O)c1CN1CCC(Cc2ccc(F)cc2)CC1
9,0.014 µM,N#Cc1cccc(NC(=O)Nc2ccccc2CCN2CCC(Cc3ccc(F)cc3)CC2)c1
10,0.011 µM,COc1cccc(NC(=O)Nc2ccccc2CCN2CCC(Cc3ccc(F)cc3)CC2)c1
11,0.011 µM,COC(=O)c1cccc(NC(=O)Nc2cccc(OC)c2)c1CN1CCC(Cc2ccc(F)cc2)CC1
12,0.011 µM,C[N+]1(Cc2cc3c(cc2NC(=O)Nc2cccc(C#N)c2)OCO3)CCC(Cc2ccccc2)CC1 (stereo not drawn)
13,0.011 µM,N#Cc1cccc(NC(=O)Nc2ccccc2C(O)CN2CCC(Cc3ccc(F)cc3)CC2)c1 (stereo not drawn)
14,0.009 µM,COC(=O)c1cccc(NC(=O)Nc2ccccc2)c1CN1CCC(Cc2ccc(F)cc2)CC1
15,0.008 µM,N#Cc1cccc(NC(=O)Nc2ccc(C(N)=O)cc2CN2CCC(Cc3ccc(F)cc3)CC2)c1
16,0.007 µM,COC(=O)c1cccc(NC(=O)Nc2cccc(C#N)c2)c1CN1CCC(Cc2ccc(F)cc2)CC1
17,0.003 µM,N#Cc1cccc(NC(=O)Nc2cccc(C(N)=O)c2CN2CCC(Cc3ccc(F)cc3)CC2)c1
18,0.002 µM,C[N+]1(Cc2cc3c(cc2NC(=O)Nc2cccc(C#N)c2)OCO3)CCC(Cc2ccc(F)cc2)CC1 (stereo not drawn)
19,0.001 µM,CC(=O)c1cccc(NC(=O)Nc2cc3c(cc2C[N+]2(C)CCC(Cc4ccc(F)cc4)CC2)OCO3)c1 (stereo not drawn)
